# Hits are enriched below; roughly 2.4% of the tested compounds scored in any of these assays.
# MIN6 prolif: inducers of MIN6 beta-cell proliferation, primary screen, ATP luminescence, uHTS; MIN6 cells proliferation, ATPlite luminescence, 48 h; cells starved in 0.2% serum; 100% = growth in 10% serum; proliferation, % at 10 µM; 330,000 compounds, 0.29% hits; AID 2380, 2010;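 active = compounds whose signal lies at least 3.5 SD above the mean of all wells on their plate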;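 note: 0% = DMSO-treated cells in low-serum medium and 100% = 10% serum control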
# SR-BI DiI-HDL act: activators of SR-BI mediated DiI-HDL uptake, primary screen, ldlA[mSR-BI] CHO cells, DiI fluorescence; activation, % at 12.5 µM; 320,000 compounds, 0.096% hits; AID 504775, 2011; 3 h; 100 = double the neutral-control signal;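 active = mean replicate activation of at least 60% and every replicate at or above 60%; inconclusive = mean or all-replicate condition met, but not both; inactive = mean below 60% and not all replicates reaching 60%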;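 note: 0% = median plate neutral-control signal and 100% = twice that signal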
#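 Test system: SR-BI-overexpressing, LDLR-lacking CHO cells; Also added: labelled HDL, 10 µg/mL; Measured by: bottom-read cell fluorescence after medium removal, ex 550/em 595 nm; Timing: 3 h uptake period with compound, 37 °C; Buffer or medium: F12, 0.5% BSA, 25 mM HEPES; Doses: single compound concentration, delivered by pin transfer.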
# m5-HT2A agonist: mouse Htr2a agonists via beta-arrestin recruitment, primary screen, cell-based, luminescence; 5-hydroxytryptamine receptor 2A (Mus musculus), P35363; CHO-K1 mHTR2A beta-arrestin complementation; percent of 30 µM serotonin response; activation, % at 7.6 µM; 360,000 compounds, 0.66% hits; AID 624169, 2012;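 active = activation above a run cutoff, the mean activation of all tested compounds plus 3 SD, cut at about 14% in these data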;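 note: 0% = plate median of compound wells and 100% = 30 µM serotonin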
# Target sequence (P35363 whole entry, looked up): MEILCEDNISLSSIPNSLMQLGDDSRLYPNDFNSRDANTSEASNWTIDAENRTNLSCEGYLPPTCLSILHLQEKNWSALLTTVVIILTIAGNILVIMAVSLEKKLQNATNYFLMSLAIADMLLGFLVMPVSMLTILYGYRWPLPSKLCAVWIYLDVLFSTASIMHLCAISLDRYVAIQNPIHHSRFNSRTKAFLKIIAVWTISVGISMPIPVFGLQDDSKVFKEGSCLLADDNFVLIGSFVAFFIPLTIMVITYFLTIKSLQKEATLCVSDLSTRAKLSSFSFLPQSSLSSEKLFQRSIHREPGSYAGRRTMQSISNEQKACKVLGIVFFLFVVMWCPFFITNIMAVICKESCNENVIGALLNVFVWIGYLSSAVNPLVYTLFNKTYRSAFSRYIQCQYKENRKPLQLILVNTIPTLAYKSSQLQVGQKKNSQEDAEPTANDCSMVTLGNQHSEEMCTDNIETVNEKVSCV
# SR-BI HDL uptake: inhibitors of SR-BI mediated HDL lipid uptake, primary screen, ldlA[mSR-BI] cells, fluorescence, single point. inhibition, % at 12.5 µM. Scavenger receptor class B member 1 (Mus musculus), Q61009. AID 488896, 2010. 320,000 compounds, 0.96% hits. ldlA[mSR-BI] CHO cells, DiI-HDL uptake fluorescence, 3 h;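 active = mean replicate inhibition of at least 70% and a set share of replicates each scoring 70 or more; inconclusive = meets just one of the two criteria; inactive = fails both criteria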;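 note: 0% = median of neutral control wells and 100% = median of positive control wells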
# Calb FLC: C. albicans growth inhibition with fluconazole, primary screen, CaCi-2 strain, Alamar Blue fluorescence. C. albicans CaCi-2 + fluconazole, 48 h. growth inhibition, % (concentration not given with the values). 300,000 compounds, 0.57% hits;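 active = growth inhibition above about 58% in most replicates, limit read from the data, passing the limit was not always enough; inconclusive = exactly half the replicates above a set limit; inactive = most replicates below a set limit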;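 note: all wells also contain fluconazole at 8 µg/ml as a sub-toxic cotreatment; 0% = median of DMSO wells and 100% = median of geldanamycin control wells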
# Ins promoter up: insulin promoter activators in MIN6 cells, imaging, high-content screening, mouse beta cells. 190,000 compounds, 0.3% hits. MIN6 insulin promoter-GFP reporter; stronger effect = higher value. z-score at 5 µM;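 active = z-score above 3 at 5 µM with at least 500 cells counted in the well; inconclusive = wells under 500 cells, flagged as cytotoxic or low count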
# The depositor's hits bear a star; ? = inconclusive; . = not tested or not shown.
SMILES,MIN6 prolif,SR-BI DiI-HDL act,m5-HT2A agonist,SR-BI HDL uptake,Calb FLC,Ins promoter up
CC(=S)/C=C1\Sc2ccccc2N1C,-4,12,-5,-12,117*,?
CC(=O)CC1(O)C(=O)N(CN2CCN(c3ccccc3)CC2)c2ccccc21 (configuration not stated),-1,20,0,-20,-11,0.29
O=C(N/N=C/c1cccnc1)c1cc(-c2ccc(Cl)cc2)nc2ccccc12,-4,-46,-8,46,23,.
COc1ccccc1CN(C)CC(=O)Nc1cccc2ccccc12,0,-26,-9,26,-8,.
C[C@H]1CN([C@@H](C)CO)C(=O)c2cccc(NC(=O)Nc3ccc(C(F)(F)F)cc3)c2O[C@@H]1CN(C)Cc1ccc(Cl)c(Cl)c1,-6,-75,-4,75*,.,.
CCOC(=O)C1(C(=O)OCC)NC(=O)CC1C(C)C (configuration not stated),.,7,0,-7,.,.
O=C(N/N=C/c1cccc([N+](=O)[O-])c1)c1cc(-c2ccccc2)nc2ccccc12,-5,-80,-2,80*,0,.
CCN(C(=O)c1cn(C)c(=O)c2cc(OC)c(OC)cc12)c1cc(OC)ccc1OC,-1,67*,3,-67,0,0.55
Cc1nc2ccccc2n1S(=O)(=O)c1ccc(Br)cc1,2,65*,3,-65,-3,0.14
CC(C)(C)S(=O)N1Cc2cc(C(=O)N[C@@H]3CCN(Cc4ccccc4)C3)nc(-c3cccc(-c4cc5ccccc5o4)c3)c2[C@@H]1CCO (some centres not stated),.,.,-6,.,.,.
CCN(c1ccccc1)S(=O)(=O)c1ccc(NC(=O)c2nc(S(C)(=O)=O)ncc2Cl)cc1,-7,-10,-9,10,0,.
CCCCCCOC(=O)C[N+](C)(C)CCOC1CC2CCC1(C)C2(C)C (configuration not stated),-6,1,2,-1,103*,?
O=C(O)c1cnc(-c2ccccc2)nc1Sc1ccc(Cl)cc1Cl,-6,4,3,-4,106*,.
COc1cccc(COc2cc3ccccc3nc2C)c1,-6,-64,1,64,100*,?
CSc1nnc(Cc2cc(=O)[nH]c(=O)[nH]2)n1-c1cc(C)ccc1C,-2,70*,3,-70,-15,0.36
C[C@@H]1CN([C@H](C)CO)C(=O)CCCn2cc(nn2)CO[C@H]1CN(C)C(=O)c1ccccc1,.,.,5,.,.,.
CC1CCCCN1S(=O)(=O)c1ccc(NC(=O)c2cccc(-n3cnnn3)c2)cc1 (configuration not stated),4,-36,-3,36,91*,-1.6
O=C(O)COc1ccc(/C=N/NC(=O)c2ccc(-c3csc(Nc4ccc(Cl)cc4)n3)cc2)cc1,.,-74,-5,74*,5,-1.1
O=C(NCc1ccc(F)cc1)c1cc(C2CCCCN2S(=O)(=O)c2ccc(F)cc2F)on1 (configuration not stated),.,.,-5,.,.,.
CC1(C(=O)NS(=O)(=O)c2cccc(OC(F)F)c2)CCN1C(=O)C1CCCCC1 (configuration not stated),.,.,5,.,.,.
O=S(=O)(c1ccc(NC(=S)NN=Cc2ccccc2O)cc1)N1CCCCC1,.,-92,4,92*,.,.
NC(=S)NN=C1c2cc(Cl)ccc2-c2c1cc(Cl)cc2[N+](=O)[O-],.,-105,1,105*,.,.
Cc1ccc(F)cc1NC(=O)CSc1nc(Nc2ccccc2)nc(N2CCOCC2)n1,-6,-65,4,65,1,.
CCc1nc2sc3c(c2c(=O)n1N)CC(C)(C)OC3,1,-3,0,3,-3,-0.85
O=C(N/N=C/c1cc([N+](=O)[O-])ccc1O)C12CC3CC(CC(C3)C1)C2,-5,-136,-1,136*,18,0.98
SMILES,MIN6 prolif,SR-BI DiI-HDL act,m5-HT2A agonist,SR-BI HDL uptake,Calb FLC,Ins promoter up
O=[N+]([O-])c1ccc(-c2nc(Nc3cccc(O)c3)c3ccccc3n2)cc1,-5,-72,-3,72*,-2,.
CCOc1ccc(NC(=S)N2CCN(S(=O)(=O)c3ccc(OC)cc3)CC2)cc1,-2,-12,-8,12,-5,.
CCOC(=O)c1ccc(S(=O)(=O)N2CCC(C(=O)O)CC2)cc1,-1,69*,3,-69,-6,0.37
CCOC(=O)n1c2ccccc2c(=O)n1CCO,.,.,1,.,.,.
O=C(NC1CCS(=O)(=O)C1)c1cccc(Cl)c1 (configuration not stated),-2,5,1,-5,0,.
CN(Cc1ccccc1)C(=O)c1[nH]cnc1C(=O)Nc1ccccc1F,.,.,-1,.,.,.
COc1cc(OC)cc(C(=O)NNC(=O)Cc2ccc(OC)c(S(=O)(=O)N3CCOCC3)c2)c1,-3,11,7,-11,110*,0.7
Cc1ccc([N+](=O)[O-])cc1NC(=O)c1cccs1,2,-7,4,7,-4,3.2*
CCOc1ccc(OCC)c(NS(=O)(=O)c2cccc3nsnc23)c1,-3,410*,-2,-410,-12,0.11
COc1cccc2sc(=NC(=O)CS(=O)(=O)c3ccc(Cl)cc3)n(C)c12,-6,3,-4,-3,99*,.
COc1ccccc1CC(=O)Nc1ccc(S(=O)(=O)N2CC(C)CC(C)C2)cc1 (configuration not stated),-6,.,-5,2,.,.
Cc1ccc(S(=O)(=O)N2CCN(S(=O)(=O)c3ccccc3Br)C2=O)cc1,.,29,5,-29,.,.
Cc1cc(C)cc(NC(=O)/C=C/c2ccc([N+](=O)[O-])s2)c1,.,-34,-1,34,4,6*
COc1cc2sc3cc(NCc4ccc5c(c4)OCO5)ccc3c(=O)c2cc1OC,-2,-73,1,73*,.,.
CN(c1ccccc1C(=O)NCc1ccco1)S(C)(=O)=O,0,9,-4,-9,9,1.8
c1ccc(-c2cnn3c(-c4ccccc4)c(-c4ccccc4)nc3n2)cc1,.,-21,0,21,.,17*
CCOC(=O)C1(Cc2ccccc2C#N)CCCCC1=O (configuration not stated),.,7,11,-7,.,.
CCOc1ccccc1NC(=O)NC1CCCc2ccccc21 (configuration not stated),-3,-79,-4,79*,-5,.
O=C(NCc1cccnc1)c1ccc(-c2ccccc2[N+](=O)[O-])o1,1,29,-1,-29,-11,0.66
C=CCn1c2ccccc2c2nnc(SCCN3CCCCC3)nc21,0,-18,-7,18,-94,.
CCOc1ccccc1NS(=O)(=O)c1cccc2nsnc12,0,17,1,-17,?,-0.09
CNC1=C(N(C(C)=O)c2ccc(Br)cc2)C(=O)c2ccccc2C1=O,.,0,1,0,103*,?

# Source: PubChem (several laboratories)
